ChEMBL document CHEMBL1137361, “WB4101-related compounds: new, subtype-selective alpha1-adrenoreceptor antagonists (or inverse agonists?)” (J Med Chem, 2006)

Assays:
[1] = biological target: T1, Alpha-1D adrenergic receptor (Homo sapiens, UniProt P25100); test: Displacement of [3H]prazosin from cloned human adrenergic alpha 1D receptor expressed in CHO cells; type: cell-based
T1 sequence (P25100 whole entry): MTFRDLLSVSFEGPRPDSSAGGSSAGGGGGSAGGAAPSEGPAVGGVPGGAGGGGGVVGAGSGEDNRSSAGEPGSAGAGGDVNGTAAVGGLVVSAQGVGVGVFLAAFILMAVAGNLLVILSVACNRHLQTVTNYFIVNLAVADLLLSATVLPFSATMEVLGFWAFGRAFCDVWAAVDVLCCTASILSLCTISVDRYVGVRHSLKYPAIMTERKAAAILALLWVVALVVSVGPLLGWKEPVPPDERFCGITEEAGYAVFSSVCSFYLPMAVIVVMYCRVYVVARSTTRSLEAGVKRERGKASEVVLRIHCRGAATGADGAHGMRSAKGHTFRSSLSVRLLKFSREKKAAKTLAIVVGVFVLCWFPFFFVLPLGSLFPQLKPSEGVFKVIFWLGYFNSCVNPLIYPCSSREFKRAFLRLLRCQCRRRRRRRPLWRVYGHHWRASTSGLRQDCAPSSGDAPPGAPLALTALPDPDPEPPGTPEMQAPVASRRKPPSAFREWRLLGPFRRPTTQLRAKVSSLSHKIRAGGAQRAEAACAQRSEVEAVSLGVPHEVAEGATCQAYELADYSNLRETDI
Procedure, shortened: (§1)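 Radioligand binding with [3H]prazosin as the label. Membranes came from CHO cells expressing the cloned human receptor. Affinity is expressed as pKi.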

[2] = biological target: T2, Alpha-1B adrenergic receptor (Homo sapiens, UniProt P35368); test: Displacement of [3H]prazosin from cloned human adrenergic alpha 1B receptor expressed in CHO cells; type: cell-based; procedure, shortened: as §1
T2 sequence (P35368 whole entry): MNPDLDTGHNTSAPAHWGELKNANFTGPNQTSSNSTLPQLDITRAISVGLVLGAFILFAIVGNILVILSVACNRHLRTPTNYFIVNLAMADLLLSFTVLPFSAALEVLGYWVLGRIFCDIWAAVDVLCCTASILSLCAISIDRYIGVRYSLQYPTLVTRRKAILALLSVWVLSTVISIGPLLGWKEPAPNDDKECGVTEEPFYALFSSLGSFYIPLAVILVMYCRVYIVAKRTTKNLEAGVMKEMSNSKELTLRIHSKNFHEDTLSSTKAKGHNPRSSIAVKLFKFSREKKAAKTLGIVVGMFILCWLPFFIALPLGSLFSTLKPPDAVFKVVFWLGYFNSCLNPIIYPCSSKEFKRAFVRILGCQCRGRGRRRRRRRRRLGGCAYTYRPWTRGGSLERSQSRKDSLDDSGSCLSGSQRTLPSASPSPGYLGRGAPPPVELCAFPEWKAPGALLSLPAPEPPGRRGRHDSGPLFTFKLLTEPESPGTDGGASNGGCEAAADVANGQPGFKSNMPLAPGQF

[3] = biological target: T3, 5-hydroxytryptamine receptor 1A (Rattus norvegicus, UniProt P19327); test: Displacement of [3H]8-OH-DPAT from 5-HT1A receptor in rat hippocampus; type: tissue-based
T3 sequence (P19327 whole entry): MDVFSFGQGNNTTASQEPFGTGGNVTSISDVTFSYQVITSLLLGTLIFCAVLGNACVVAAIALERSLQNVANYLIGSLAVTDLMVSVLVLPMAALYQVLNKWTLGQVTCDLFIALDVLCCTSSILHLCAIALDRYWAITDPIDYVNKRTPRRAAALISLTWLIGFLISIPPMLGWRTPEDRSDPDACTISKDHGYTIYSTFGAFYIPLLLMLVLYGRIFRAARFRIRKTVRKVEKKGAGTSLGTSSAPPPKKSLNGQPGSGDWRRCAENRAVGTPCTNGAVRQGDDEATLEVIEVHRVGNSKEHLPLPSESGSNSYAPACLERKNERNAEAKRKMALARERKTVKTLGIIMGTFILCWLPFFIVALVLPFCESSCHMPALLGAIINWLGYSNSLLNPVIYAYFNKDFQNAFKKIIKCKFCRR
Procedure, shortened: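 Radioligand binding with [3H]-8-OH-DPAT in membrane preparations from rat hippocampus. Affinity is expressed as pKi.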

[4] = biological target: T4, Alpha-1A adrenergic receptor (Homo sapiens, UniProt P35348); test: Displacement of [3H]prazosin from cloned human adrenergic alpha 1A receptor expressed in CHO cells; type: cell-based; procedure, shortened: as §1
T4 sequence (P35348 whole entry): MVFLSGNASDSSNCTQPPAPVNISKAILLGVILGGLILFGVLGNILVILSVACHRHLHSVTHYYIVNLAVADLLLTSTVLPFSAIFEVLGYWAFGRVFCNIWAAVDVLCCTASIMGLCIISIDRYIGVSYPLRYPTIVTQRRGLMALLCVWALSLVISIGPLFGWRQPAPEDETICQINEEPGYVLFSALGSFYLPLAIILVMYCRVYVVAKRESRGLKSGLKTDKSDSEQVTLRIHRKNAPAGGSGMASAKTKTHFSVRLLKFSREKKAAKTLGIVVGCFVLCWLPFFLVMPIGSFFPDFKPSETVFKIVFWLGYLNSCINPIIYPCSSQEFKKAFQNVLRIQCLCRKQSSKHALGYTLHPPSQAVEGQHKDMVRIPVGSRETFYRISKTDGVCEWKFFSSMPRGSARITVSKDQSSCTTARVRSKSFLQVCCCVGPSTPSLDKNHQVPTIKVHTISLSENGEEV

[5] = Selectivity for 5HT1A receptor in rat hippocampus over human adrenergic alpha 1A receptor; type: tissue-based
[6] = biological target: Adrenergic receptors; alpha-1 A & B (Homo sapiens) (UniProt P35348+P35368); test: Selectivity for human adrenergic alpha 1B receptor over human adrenergic alpha 1A receptor; type: protein assay
[7] = biological target: Alpha adrenergic receptor (1a and 1d) (Homo sapiens) (UniProt P35348+P25100); test: Selectivity for human adrenergic alpha 1A receptor over human adrenergic alpha 1D receptor
[8] = biological target: T5, Alpha-1D adrenergic receptor (Rattus norvegicus, UniProt P23944); test: Activity at adrenergic alpha 1D receptor assessed as antagonism on noradrenaline-induced contraction of Sprague-Dawley rat thoracic aorta; type: functional, tissue-based; conditions: read-out: pA2 (converted)
T5 sequence (P23944 whole entry): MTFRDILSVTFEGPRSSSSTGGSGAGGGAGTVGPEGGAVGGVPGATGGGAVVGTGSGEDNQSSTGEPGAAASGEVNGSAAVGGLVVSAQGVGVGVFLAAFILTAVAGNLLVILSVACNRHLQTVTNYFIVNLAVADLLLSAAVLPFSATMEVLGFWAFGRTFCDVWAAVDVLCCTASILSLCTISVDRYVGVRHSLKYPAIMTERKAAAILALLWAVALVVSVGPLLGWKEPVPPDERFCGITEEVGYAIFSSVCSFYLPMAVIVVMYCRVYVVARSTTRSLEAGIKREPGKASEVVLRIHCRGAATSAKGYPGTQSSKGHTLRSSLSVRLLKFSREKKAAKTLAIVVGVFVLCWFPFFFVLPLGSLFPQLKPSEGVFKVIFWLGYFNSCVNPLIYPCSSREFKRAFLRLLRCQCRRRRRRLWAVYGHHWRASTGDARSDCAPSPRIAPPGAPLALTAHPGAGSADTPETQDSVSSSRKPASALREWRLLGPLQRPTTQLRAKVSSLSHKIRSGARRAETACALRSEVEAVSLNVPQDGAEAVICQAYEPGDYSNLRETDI
Procedure, shortened: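 Rat thoracic aorta contracted with (-)-noradrenaline. Blocking activity was measured as antagonism of the contraction.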

[9] = biological target: T6, Alpha-2A adrenergic receptor (Rattus norvegicus, UniProt P22909); test: Activity at adrenergic alpha 2A receptor assessed as antagonism on clonidine-inhibited twitch responses of field-stimulated Sprague-Dawley rat vas deferens; conditions: read-out: pA2 (converted)
T6 sequence (P22909 whole entry): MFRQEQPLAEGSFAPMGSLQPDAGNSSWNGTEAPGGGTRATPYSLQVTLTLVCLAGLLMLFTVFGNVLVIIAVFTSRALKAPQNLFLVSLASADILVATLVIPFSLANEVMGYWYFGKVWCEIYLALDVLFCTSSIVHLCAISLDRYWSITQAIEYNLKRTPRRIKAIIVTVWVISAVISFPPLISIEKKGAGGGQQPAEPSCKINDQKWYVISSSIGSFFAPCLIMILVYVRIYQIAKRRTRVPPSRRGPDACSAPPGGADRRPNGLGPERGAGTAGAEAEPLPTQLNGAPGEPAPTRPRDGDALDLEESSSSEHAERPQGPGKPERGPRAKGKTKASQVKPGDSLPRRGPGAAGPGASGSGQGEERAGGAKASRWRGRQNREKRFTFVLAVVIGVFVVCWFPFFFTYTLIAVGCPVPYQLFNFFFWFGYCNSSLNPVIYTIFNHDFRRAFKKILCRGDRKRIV

Cavia porcellus [10] = species on record: Cavia porcellus; test: Inverse agonist effect on calcium-induced increase in resting tension of calcium-depleted guinea pig thoracic aorta at 100 nM; type: functional
Procedure, shortened: (§2)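 Guinea pig thoracic aorta was calcium-depleted and preincubated with antagonist, then challenged with Ca2+. The Ca2+-induced increase in resting tone was compared with the increase after the same Ca2+ challenge in the absence of antagonist.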

[11] = biological target: T7, Alpha-1A adrenergic receptor (Rattus norvegicus, UniProt P43140); test: Activity at adrenergic alpha 1A receptor assessed as antagonsim of noradrenaline-induced contraction of […]; type: functional, tissue-based, Sprague-Dawley; conditions: read-out: pA2 (converted)
T7 sequence (P43140 whole entry): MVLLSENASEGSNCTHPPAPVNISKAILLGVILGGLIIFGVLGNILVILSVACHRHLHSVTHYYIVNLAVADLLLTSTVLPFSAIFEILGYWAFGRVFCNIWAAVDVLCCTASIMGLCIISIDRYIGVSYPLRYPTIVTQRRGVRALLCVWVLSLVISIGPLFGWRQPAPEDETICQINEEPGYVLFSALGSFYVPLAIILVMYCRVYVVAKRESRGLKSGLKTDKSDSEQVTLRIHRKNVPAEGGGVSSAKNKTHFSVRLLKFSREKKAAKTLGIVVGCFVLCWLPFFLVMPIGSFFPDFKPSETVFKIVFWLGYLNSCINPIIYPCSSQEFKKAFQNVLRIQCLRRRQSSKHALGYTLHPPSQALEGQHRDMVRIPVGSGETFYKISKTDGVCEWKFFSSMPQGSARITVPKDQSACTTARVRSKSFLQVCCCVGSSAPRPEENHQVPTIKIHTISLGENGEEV
Procedure, shortened: (§3)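 Rat vas deferens, prostatic portion. Contraction was induced with (-)-noradrenaline, and blocking activity was measured as antagonism of that contraction.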

Cavia porcellus [12] = species on record: Cavia porcellus; test: Inverse agonist effect on calcium-induced increase in resting tension of calcium-depleted guinea pig thoracic aorta at 10 nM; type: functional; procedure, shortened: as §2
[13] = biological target: T7, Alpha-1A adrenergic receptor; test: Activity at adrenergic alpha 1A receptor assessed as antagonism of noradrenaline-induced contraction of Sprague-Dawley rat vas deferens; type: functional, tissue-based; conditions: read-out: pA2 (converted); procedure, shortened: as §3

Row | Structure (SMILES) | Ki [1] [nM] | Ki [2] [nM] | Ki [3] [nM] | Ki [4] [nM] | Selectivity ratio [5] | Selectivity ratio [6] | Selectivity ratio [7] | Kb [8] [nM] | Kb [9] [nM] | Activity (Cavia porcellus [10]) [%] | Kb [11] [nM] | Activity (Cavia porcellus [12]) [%] | Kb [13] [nM]
1 | COc1ccc(-c2ccccc2)cc1OCCNC[C@@H]1COc2ccccc2O1 | 53.7 | 61.7 | 363 | 16.2 | 22.4 | 3.8 | 3.3 | – | – | – | – | – | –
2 | COc1cccc(OC)c1OCCNC[C@H]1COc2ccccc2O1.Cl | – | – | 2.45 | 0.407 | – | – | – | 0.631 | 120 | 27 | 0.324 | 10 | –
3 | COc1ccc2ccccc2c1OCCNC[C@@H]1COc2cc3c(cc2O1)CCCC3 | 955 | 550 | 3630 | 324 | 11.2 | 1.7 | 3 | – | – | – | – | – | –
4 | COc1cc(-c2ccccc2)ccc1OCCNC[C@@H]1COc2ccccc2O1 | 363 | 550 | 871 | 234 | 3.7 | 2.3 | 1.5 | – | – | – | – | – | –
5 | COc1cccc(OC)c1OCCNC[C@@H]1COc2cc3c(cc2O1)CCCC3 | 204 | 398 | 501 | 100 | 5 | 4 | 2 | – | – | – | – | – | –
6 | COc1ccc2c(c1OCCNC[C@@H]1COc3ccccc3O1)CCCC2 | 15.8 | 49 | 132 | 11.5 | 11.5 | 4.3 | 1.3 | – | – | – | – | – | –
7 | COc1cccc(OC)c1OCCNC[C@@H]1COc2cc3ccccc3cc2O1 | 295 | 427 | 1000 | 102 | 9.8 | 4.2 | 2.9 | – | – | – | – | – | –
8 | COc1cccc(-c2ccccc2)c1OCCNC[C@@H]1COc2ccccc2O1 | 28.8 | 151 | 77.6 | 9.33 | 8.3 | 16.2 | 3.1 | – | – | – | – | – | –
9 | COc1cccc(OC)c1OCCNC[C@@H]1COc2ccccc2O1 | – | – | 40.7 | 11.2 | – | – | – | 22.4 | 457 | – | 20 | – | 16.2
10 | COc1cccc(OC)c1OCCNCC1COc2ccccc2O1 (stereo not given) | – | – | – | – | – | – | – | – | 257 | – | 0.661 | 25 | –
